Only some compounds are listed: those with a hit (about 3.3% of all), similar ones and a draw of the others.
PRMT1 inh – PRMT1 methyltransferase inhibitors, primary screen, biochemical, fluorescence polarization; recombinant PRMT1, activity-based probe fluorescence polarization; Protein arginine N-methyltransferase 1 (Homo sapiens), Q99873; 370,000 compounds, 1.3% hits; AID 652257, 2013; inhibition, % at 2.79 µM;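 active means inhibition above about 21% made by adding two undisclosed values, limit read from the data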
SIAE primary – human SIAE inhibitors, primary screen, biochemical, fluorescence polarization, FP-Rh probe, 1536-well HTS; Sialate O-acetylesterase (Homo sapiens), Q9HAT2; SIAE FP-Rh probe binding; inhibition, % at 9.66 µM; 370,000 compounds, 0.69% hits;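 active means inhibition above a cutoff: mean of compounds within the control limits plus 3 SD of those, cut at about 17% in these data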;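 further: 0% = plate median of compound wells and 100% = probe without SIAE protein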
ABHD4 inh – ABHD4 inhibitors, primary screen, biochemical, fluorescence polarization, mouse; (Lyso)-N-acylphosphatidylethanolamine lipase (Mus musculus), Q8VD66; purified mABHD4, FP-Rh probe fluorescence polarization; inhibition, % at 8.92 µM; 370,000 compounds, 0.54% hits; AID 720543, 2013;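 active means inhibition exceeding the mean over every tested compound plus 3 SD, cut at about 30% in these data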;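 further: 0% = plate median of compound wells and 100% = S159A mutant with DMSO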
Target sequence (Q8VD66 whole entry, looked up): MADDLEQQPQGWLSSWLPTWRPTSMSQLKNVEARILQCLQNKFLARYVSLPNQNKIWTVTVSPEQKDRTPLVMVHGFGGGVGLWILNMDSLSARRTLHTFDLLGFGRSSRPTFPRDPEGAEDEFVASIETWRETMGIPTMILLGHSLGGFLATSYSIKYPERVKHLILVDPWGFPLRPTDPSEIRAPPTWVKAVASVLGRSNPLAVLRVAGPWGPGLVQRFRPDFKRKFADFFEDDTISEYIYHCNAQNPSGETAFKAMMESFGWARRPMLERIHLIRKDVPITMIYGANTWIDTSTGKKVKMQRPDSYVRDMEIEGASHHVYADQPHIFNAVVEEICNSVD
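Test system: mABHD4 protein | Buffer or medium: HEPES pH 7.0 buffer, 150 mM NaCl, 0.01% Pluronic F-127 | Probe or stimulus: FP-Rh fluorescent activity-based probe, added after compound pre-incubation | Timing: Pre-incubation 45 min, probe exposure 60 min, at 25 °C | Technique: Fluorescence polarization, excitation 525 nm, emission 598 nm, BODIPY TMR filters | Repeats: Single well per compound (singlicate)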
TCR CD3 inh – inhibitors of human TCR-CD3 interaction, primary screen, biochemical, fluorescence, TAMRA-labeled TCR probe; T-cell receptor (TCR); inhibition, % at 9.4 µM; 360,000 compounds, 0.37% hits; AID 651800, 2012; in the data active means inhibition above about 19%;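 further: recombinant mutant TCR 2C K166C tagged with TAMRA read by polarization; 0% = receptor in buffer alone and 100% = receptor with positive control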
rCAG binder – binders of r(CAG) RNA repeats, primary screen, biochemical, fluorescence. 370,000 compounds, 1.3% hits. inhibition, % at 3 µM. AID 651821, 2012. r(CAG) RNA repeat, TO-PRO-1 dye displacement fluorescence;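 active means inhibition above the plate cutoff, the mean of all test compounds on that plate plus 3 SD, cut at about 35% in these data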;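 further: 0% = DMSO alone and 100% = 100 µM mitoxantrone as full dye displacement; higher means more dye released from RNA so lower well fluorescence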
rCAG bind conf – small molecules binding CAG repeat RNA – biochemical, fluorescence, confirmation; shares compounds with rCAG binder; r(CAG) RNA repeat, TO-PRO-1 dye displacement fluorescence; inhibition, % at 3 µM; 4,300 compounds, 70% hits; AID 652065, 2013;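 active means inhibition above a per-plate cutoff, the mean inhibition of sample wells plus 3 SD, cut at about 35% in these data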;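 further: loss of TO-PRO-1 fluorescence as compound displaces dye from 1x1 AA loop RNA; 0% = DMSO only wells and 100% = 100 µM mitoxantrone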
dCAG dye counter – displacement of TO-PRO-1 from CAG DNA duplex, counter-screen for rCAG RNA repeat binder project, biochemical, fluorescence, TO-PRO-1 dye, d(CAG) DNA oligo; d(CAG) DNA oligo TO-PRO-1 dye displacement; inhibition, % at 3 µM; shares compounds with rCAG binder; 4,300 compounds, 94% hits;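 active means inhibition above its plate's cutoff, the mean test-well inhibition plus 3 SD, cut at about 4.8% in these data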;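 further: 0% = DNA dye mix with DMSO and 100% = 100 µM mitoxantrone; hits displace the dye from DNA and so lower well fluorescence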
* = called active by the depositor.

Screening O=S(=O)(N/N=C\c1cn(-c2ccccc2)nc1-c1ccccc1)c1ccccc1 returned PRMT1 inh -3, SIAE primary -10, ABHD4 inh -35, TCR CD3 inh 9, rCAG binder 35*, rCAG bind conf 44* and dCAG dye counter 13*.
O=C(/C=C/c1ccco1)Nc1ccc2nn(-c3ccccc3)nc2c1 was read as PRMT1 inh 14, SIAE primary -28, ABHD4 inh -37, TCR CD3 inh 12, rCAG binder 40*, rCAG bind conf 19 and dCAG dye counter 13*.
For CCOC(=O)c1cc(N2CCCCC2)nc2ccccc12 the results were PRMT1 inh -5, SIAE primary 0, ABHD4 inh -4, TCR CD3 inh 7 and rCAG binder 3.
`Cc1cc(NS(=O)(=O)c2ccc(NC(=O)Cc3ccc(Cl)c(Cl)c3)cc2)on1` gave PRMT1 inh 5, SIAE primary -10, ABHD4 inh 4, rCAG binder 57*, rCAG bind conf 63* and dCAG dye counter 24*.
`O=C(CSc1nnc(-c2cccs2)n1Cc1ccco1)Nc1ccc(OCc2ccccc2)cc1` gave PRMT1 inh 8, SIAE primary -15, ABHD4 inh -22 and rCAG binder 9.
Screening COC(=O)c1sc(N2C(=O)C(O)=C(C(=O)c3ccc(C)o3)C2c2cc(OC)ccc2OC)nc1C (stereo unspecified) returned PRMT1 inh -1, SIAE primary -2, ABHD4 inh -7, TCR CD3 inh -5, rCAG binder 44*, rCAG bind conf 60* and dCAG dye counter 18*.
Screening O=S(=O)(Nc1cc(Cl)ccc1-n1cncn1)c1cc(Br)ccc1Br returned PRMT1 inh 1, SIAE primary 1, ABHD4 inh -18, TCR CD3 inh 4, rCAG binder 57*, rCAG bind conf 56* and dCAG dye counter 21*.
Screening Cc1noc(NS(=O)(=O)c2ccc(NC(=O)c3ccc(N4C(=O)c5ccccc5C4=O)cc3)cc2)c1C returned PRMT1 inh 1, SIAE primary 0, ABHD4 inh 0, TCR CD3 inh 1, rCAG binder 74*, rCAG bind conf 59* and dCAG dye counter 26*.
For CCOC(=O)[C@]12CCCC=C1N(Cc1ccc(OC)cc1)C(=O)[C@@H]2CC(=O)N1CCN(C(=O)C2CC2)CC1 the results were PRMT1 inh 1, SIAE primary 6, ABHD4 inh 1 and rCAG binder 0.
CC1CCCCC1NC(=O)C(=O)NCC1CCCO1 (stereo unspecified) was read as PRMT1 inh -1, SIAE primary -5, ABHD4 inh -13, TCR CD3 inh -5, rCAG binder 56*, rCAG bind conf 1 and dCAG dye counter -2.
`Fc1ccc(-c2nc3ccc(Cl)cn3c2Cc2ccccc2C(F)(F)F)cc1` gave PRMT1 inh -1, SIAE primary -5, ABHD4 inh 3, TCR CD3 inh -9, rCAG binder 38*, rCAG bind conf 23 and dCAG dye counter 3.
CCOc1ccccc1N(CC(=O)NCCc1ccc(OC)c(OC)c1)S(=O)(=O)c1ccccc1 was read as PRMT1 inh 5, SIAE primary -3, ABHD4 inh -16, TCR CD3 inh -8, rCAG binder 43*, rCAG bind conf 2 and dCAG dye counter 0.
Screening C=CCc1c(C)c(C#N)c2nc3ccccc3n2c1N1CCCCC1 returned PRMT1 inh 2, SIAE primary 0, ABHD4 inh 5, TCR CD3 inh -3 and rCAG binder 1.
`COCCCN(C(=O)c1cc(Cl)nc2ccccc12)c1c(N)n(Cc2ccccc2)c(=O)[nH]c1=O` gave PRMT1 inh -4, SIAE primary 1, ABHD4 inh -1, TCR CD3 inh 4 and rCAG binder 3.
For COc1ccccc1C(=O)Nc1nnc(S(=O)(=O)N2CCC(C)CC2)s1 the results were PRMT1 inh -3, SIAE primary -2, ABHD4 inh -1, TCR CD3 inh 8 and rCAG binder 12.
Screening COc1ccc(NC(=O)N2CCC(c3nc4ccc(Cl)cc4[nH]3)CC2)cc1OC returned PRMT1 inh 5, SIAE primary -4, ABHD4 inh 3 and rCAG binder 7.
Screening Cc1cc(C)c(S(=O)(=O)Nc2nnc(CC(C)C)s2)c(C)c1 returned PRMT1 inh 5, SIAE primary 2, ABHD4 inh -26, TCR CD3 inh 2, rCAG binder 49*, rCAG bind conf 33 and dCAG dye counter 8.4*.
O=C1CC(c2ccc3c(c2)OCO3)N=C2N(Cc3ccc4c(c3)OCO4)C/C(=C/c3ccccc3)N12 (stereo unspecified) was read as PRMT1 inh -3, SIAE primary -4 and ABHD4 inh -14.
Screening O=C1CCC[C@H]2C[C@H](NCc3cccc(I)c3)CC[C@]23CCCN13 returned PRMT1 inh 3, SIAE primary -1 and ABHD4 inh 0.
CCCN1CNc2c(c(=O)[nH]c(=S)n2CCc2cccc(Cl)c2Cl)C1 was read as PRMT1 inh 3, SIAE primary -3 and ABHD4 inh -2.
For CCOC(=O)[C@H](Cc1ccccc1)NC(=O)[C@H]1C[C@@]2(N3CCCCC3)c3ccccc3N(C(=O)OC(C)(C)C)[C@H]2N1C(=O)OC(C)(C)C the results were PRMT1 inh 3, SIAE primary 5, ABHD4 inh -6 and rCAG binder 6.
For CCn1c(C(=O)NCCCN2CCc3ccccc3C2)cc2sccc21 the results were PRMT1 inh 0, SIAE primary 0, ABHD4 inh -2, TCR CD3 inh -7 and rCAG binder -5.
`O=C(c1ccc2ncsc2c1)N1CCCC(C(F)(F)F)C1` (stereo unspecified) gave PRMT1 inh 19, SIAE primary 2, ABHD4 inh -14, TCR CD3 inh -9 and rCAG binder -3.
Screening Cc1cc(C)c(C)c(S(=O)(=O)Nc2cccc(S(=O)(=O)Nc3ccccc3C(=O)O)c2)c1C returned PRMT1 inh 0, SIAE primary -13, ABHD4 inh -27, TCR CD3 inh -3, rCAG binder 78*, rCAG bind conf 73* and dCAG dye counter 38*.
